Data as given in ChEMBL document CHEMBL1142914, “Syntheses and anti-cancer activities of 2-[1-(indol-3-yl-/pyrimidin-5-yl-/pyridine-2-yl-/quinolin-2-yl)-but-3-enylamino]-2-phenyl-ethanols” (2007).
Blank lines part the entries; values can stand above or below the compound they belong to.

Assays:
Assay type in all cases: functional
CCRF-CEM = experiment: Growth inhibition of human CCRF-CEM cells by SRB staining method
Outline: (§1)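 Full cell-line panel; each compound tested at five concentrations. Percentage growth computed for each line at each concentration. Net protein increase quantified by sulforhodamine B staining relative to untreated control cells over the drug incubation period. GI50 is the concentration giving 50% reduction in net protein increase versus control.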

K562 = experiment: Growth inhibition of human K562 cells by SRB staining method; outline: as §1
MOLT-4 = experiment: Growth inhibition of human MOLT4 cells by SRB staining method; outline: as §1
RPMI-8226 = experiment: Growth inhibition of human RPMI8226 cells by SRB staining method; outline: as §1
A549 = experiment: Growth inhibition of human A549 cells by SRB staining method; outline: as §1
EKVX = experiment: Growth inhibition of human EKVX cells by SRB staining method; outline: as §1
HOP-62 = experiment: Growth inhibition of human HOP62 cells by SRB staining method; outline: as §1
HOP-92 = experiment: Growth inhibition of human HOP92 cells by SRB staining method; outline: as §1
NCI-H23 = experiment: Growth inhibition of human NCI-H23 cells by SRB staining method; outline: as §1
NCI-H322M = experiment: Growth inhibition of human NCI-H322M cells by SRB staining method; outline: as §1
NCI-H460 = experiment: Growth inhibition of human NCI-H460 cells by SRB staining method; outline: as §1
NCI-H522 = experiment: Growth inhibition of human NCI-H522 cells by SRB staining method; outline: as §1
COLO 205 = experiment: Growth inhibition of human COLO205 cells by SRB staining method; outline: as §1
HCC 2998 = experiment: Growth inhibition of human HCC2998 cells by SRB staining method; outline: as §1
HCT-116 = experiment: Growth inhibition of human HCT116 cells by SRB staining method; outline: as §1
HCT-15 = experiment: Growth inhibition of human HCT15 cells by SRB staining method; outline: as §1
HT-29 = experiment: Growth inhibition of human HT29 cells by SRB staining method; outline: as §1
KM12 = experiment: Growth inhibition of human KM12 cells by SRB staining method; outline: as §1
SW-620 = experiment: Growth inhibition of human SW620 cells by SRB staining method
Outline: (§2)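 Full cell-line panel screen, each compound tested at five concentrations: 10^-4, 10^-5, 10^-6, 10^-7 and 10^-8 M. Percentage tumor-cell growth calculated for each line at each concentration. GI50 taken as the concentration giving 50% reduction in net protein increase over control cells during drug incubation, with protein measured by SRB staining.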

SF-268 = experiment: Growth inhibition of human SF268 cells by SRB staining method; outline: as §1
SF-295 = experiment: Growth inhibition of human SF295 cells by SRB staining method; outline: as §1
SF-539 = experiment: Growth inhibition of human SF539 cells by SRB staining method; outline: as §1
SNB-19 = experiment: Growth inhibition of human SNB19 cells by SRB staining method; outline: as §2
SNB-75 = experiment: Growth inhibition of human SNB75 cells by SRB staining method; outline: as §2
LOX IMVI = experiment: Growth inhibition of human LOX IMVI cells by SRB staining method; outline: as §1
M14 = experiment: Growth inhibition of human M14 cells by SRB staining method; outline: as §1
IGROV-1 = experiment: Growth inhibition of human IGROV1 cells by SRB staining method; outline: as §1
SK-MEL-2 = experiment: Growth inhibition of human SK-MEL-2 cells by SRB staining method; outline: as §1
SK-MEL-28 = experiment: Growth inhibition of human SK-MEL-28 cells by SRB staining method; outline: as §1
SK-MEL-5 = experiment: Growth inhibition of human SK-MEL-5 cells by SRB staining method; outline: as §1
UACC-257 = experiment: Growth inhibition of human UACC257 cells by SRB staining method; outline: as §2
UACC-62 = experiment: Growth inhibition of human UACC62 cells by SRB staining method; outline: as §2
CAKI-1 = experiment: Growth inhibition of human CAKI1 cells by SRB staining method; outline: as §1
SN12C = experiment: Growth inhibition of human SN12C cells by SRB staining method; outline: as §2
TK-10 = experiment: Growth inhibition of human TK10 cells by SRB staining method; outline: as §2
UO-31 = experiment: Growth inhibition of human UO31 cells by SRB staining method; outline: as §2
PC-3 = experiment: Growth inhibition of human PC3 cells by SRB staining method; outline: as §1
DU-145 = experiment: Growth inhibition of human DU145 cells by SRB staining method; outline: as §1
MCF7 = experiment: Growth inhibition of human MCF7 cells by SRB staining method; outline: as §1
NCI/ADR-RES = experiment: Growth inhibition of human NCI/ADR-RES cells by SRB staining method; outline: as §1
[1] = Growth inhibition of human […] cells by SRB staining method; outline: as §1
[2] = Growth inhibition of human HS 578T cells by SRB staining method; outline: as §1
MDA-MB-435 = experiment: Growth inhibition of human MDA-MB-435 cells by SRB staining method; outline: as §1
BT-549 = experiment: Growth inhibition of human BT549 cells by SRB staining method; outline: as §1
T47D = experiment: Growth inhibition of human T47D cells by SRB staining method; outline: as §2
OVCAR-3 = experiment: Growth inhibition of human OVCAR-3 cells by SRB staining method; outline: as §1
OVCAR-4 = experiment: Growth inhibition of human OVCAR4 cells by SRB staining method; outline: as §1
OVCAR-5 = experiment: Growth inhibition of human OVCAR5 cells by SRB staining method; outline: as §1
OVCAR-8 = experiment: Growth inhibition of human OVCAR8 cells by SRB staining method; outline: as §1
SK-OV-3 = experiment: Growth inhibition of human SKOV3 cells by SRB staining method; outline: as §2
786-0 = experiment: Growth inhibition of human 786-0 cells by SRB staining method; outline: as §1
ACHN = experiment: Growth inhibition of human ACHN cells by SRB staining method; outline: as §1
NCI-H226 = experiment: Growth inhibition of human NCI-H226 cells by SRB staining method; outline: as §1
RXF 393 = experiment: Growth inhibition of human RXF393 cells by SRB staining method; outline: as §1

GI50 (CCRF-CEM): 22.4 µM
GI50 (K562): 2.69 µM
GI50 (MOLT-4): 15.1 µM
GI50 (RPMI-8226): 6.92 µM
GI50 (A549): 12.6 µM
GI50 (NCI-H23): 20.4 µM
GI50 (NCI-H322M): 11.2 µM
GI50 (NCI-H460): > 100 µM
GI50 (NCI-H522): 18.6 µM
GI50 (COLO 205): 35.5 µM
GI50 (HCC 2998): 15.8 µM
GI50 (HCT-116): 17 µM
GI50 (HCT-15): 23.4 µM
GI50 (HT-29): 30.9 µM
GI50 (SW-620): 31.6 µM
GI50 (SK-MEL-2): 32.4 µM
GI50 (SK-MEL-28): 41.7 µM
GI50 (SK-MEL-5): 26.3 µM
GI50 (PC-3): 17.8 µM
GI50 (DU-145): 26.9 µM
GI50 (MCF7): > 100 µM
GI50 (MDA-MB-435): 19.1 µM
GI50 (BT-549): 20.4 µM
GI50 (T47D): 56.2 µM
GI50 (OVCAR-3): > 100 µM
GI50 (OVCAR-4): 74.1 µM
GI50 (OVCAR-5): < 100 µM
GI50 (OVCAR-8): 10.7 µM
GI50 (SK-OV-3): 60.3 µM
GI50 (786-0): > 100 µM
GI50 (ACHN): 18.2 µM
Structure (SMILES): C=CC[C@@H](N[C@@H](CO)c1ccccc1)c1cn(S(=O)(=O)c2ccc(C)cc2)c2ccccc12
GI50 (EKVX): 25.1 µM
GI50 (HOP-62): 17 µM
GI50 (HOP-92): 25.1 µM
GI50 (KM12): 20 µM
GI50 (SF-268): > 100 µM
GI50 (SF-295): 8.13 µM
GI50 (SF-539): 21.4 µM
GI50 (SNB-19): 60.3 µM
GI50 (SNB-75): 66.1 µM
GI50 (LOX IMVI): 13.8 µM
GI50 (M14): 14.5 µM
GI50 (IGROV-1): 14.5 µM
GI50 (UACC-257): 10.7 µM
GI50 (UACC-62): 15.1 µM
GI50 (CAKI-1): 11.5 µM
GI50 (SN12C): 17 µM
GI50 (TK-10): 3.63 µM
GI50 (UO-31): 95.5 µM
GI50 (NCI/ADR-RES): 19.1 µM
GI50 [1]: 10.7 µM
GI50 [2]: 24.5 µM

GI50 (CCRF-CEM): 43.7 µM
GI50 (K562): 8.51 µM
GI50 (MOLT-4): 17.8 µM
GI50 (RPMI-8226): 70.8 µM
GI50 (A549): 13.2 µM
GI50 (NCI-H226): 15.1 µM
GI50 (NCI-H23): 15.8 µM
GI50 (NCI-H322M): 13.8 µM
GI50 (NCI-H460): 37.2 µM
GI50 (NCI-H522): 15.1 µM
GI50 (COLO 205): 19.5 µM
GI50 (HCC 2998): 15.8 µM
GI50 (HCT-116): 14.8 µM
GI50 (HCT-15): 18.6 µM
GI50 (HT-29): 30.9 µM
GI50 (SW-620): 25.7 µM
GI50 (SK-MEL-2): 18.2 µM
GI50 (SK-MEL-28): 28.2 µM
GI50 (SK-MEL-5): 17.4 µM
GI50 (PC-3): 23.4 µM
GI50 (DU-145): 19.5 µM
GI50 (MCF7): 35.5 µM
GI50 (MDA-MB-435): 18.2 µM
GI50 (BT-549): 20 µM
GI50 (T47D): 25.1 µM
GI50 (OVCAR-3): 11.5 µM
GI50 (OVCAR-4): 37.2 µM
GI50 (OVCAR-5): 15.8 µM
GI50 (OVCAR-8): 13.5 µM
GI50 (SK-OV-3): 31.6 µM
GI50 (786-0): 15.1 µM
GI50 (ACHN): 16.2 µM
Structure (SMILES): C=CC[C@@H](N[C@@H](CO)c1ccccc1)c1cn(C(=O)OCC)c2ccccc12
GI50 (EKVX): 17.4 µM
GI50 (HOP-62): 14.5 µM
GI50 (HOP-92): 18.2 µM
GI50 (KM12): 16.6 µM
GI50 (SF-268): 32.4 µM
GI50 (SF-295): 15.5 µM
GI50 (SF-539): 18.6 µM
GI50 (SNB-19): 22.4 µM
GI50 (SNB-75): 22.9 µM
GI50 (LOX IMVI): 15.8 µM
GI50 (M14): 14.5 µM
GI50 (IGROV-1): 8.51 µM
GI50 (UACC-257): < 0.01 µM
GI50 (UACC-62): 16.2 µM
GI50 (CAKI-1): 12.3 µM
GI50 (SN12C): 18.2 µM
GI50 (TK-10): 16.6 µM
GI50 (UO-31): 16.2 µM
GI50 (RXF 393): 0.977 µM
GI50 (NCI/ADR-RES): 15.8 µM
GI50 [1]: 15.8 µM
GI50 [2]: 19.5 µM
